VLA-4 inh: inhibition in a human VLA-4 binding assay; 0.2% of 330,000 active; VLA-4 expressing cells, ligand binding flow cytometry; inhibition, % (about 7 µM as worked out from the volumes in the protocol); P13612; in the data active = inhibition above about 50%
GASC-1 inh: human JMJD2C demethylase inhibition | Q9H3R0 | GST-JMJD2C(1-420) H3K9me3 demethylation, DELFIA europium | inhibition, % at 2.35 µM | 0.069% of 330,000 active | AID 2099;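 active = more than half of a compound's replicate wells show inhibition beyond 50%, single wells judged on their own value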;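 note: signal counts dimethyl H3K9 product captured on neutravidin plate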
GRK2 aptamer HTS: blocks RNA aptamer binding to human GRK2; P25098; 0.59% of 330,000 active; inhibition of aptamer binding, % at 10 µM; bead flow cytometry, FAM-aptamer displacement from GRK2;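 active = inhibition of aptamer binding above 40%, roughly 3 SD of noise, on plates passing a quality check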;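 note: median bead fluorescence of bound FAM aptamer so fluorescent compounds give negative values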
Hep lipid drop: hepatic lipid droplet formation modulation; AML12 mouse hepatocytes, oleate lipid droplets, BODIPY imaging; inhibition, % at 6.5 µM; 0.4% of 240,000 active;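 active = lipid droplet intensity inhibited by at least 50%, with more than 500 cells counted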
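Material – AML12 mouse liver cells · Also added – oleate loading, 100 µM · Compound dosing – 6.5 µM single-point dosing · Times – overnight treatment with compound plus oleate · Measured by – fluorescence imaging, 20x objective, two fields per well · Read-out – percent inhibition of filter-corrected integrated lipid droplet intensity per well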
proCasp7 act: counter-screen: procaspase-7 (human) activation | P55210 | 0.093% of 330,000 active | recombinant procaspase-7, Ac-DEVD-pNA absorbance 405 nm; D23A/D198A/D206A triple mutant, cannot self-cleave; scale: DMSO 0, 5 µM enzyme 100 | activation, % at 8.5 µM;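 active = percent activation above the screen-wide mean plus 3 SD, cut at about 25% in these data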
Target sequence (P55210 whole entry D23A/D198A/D206A): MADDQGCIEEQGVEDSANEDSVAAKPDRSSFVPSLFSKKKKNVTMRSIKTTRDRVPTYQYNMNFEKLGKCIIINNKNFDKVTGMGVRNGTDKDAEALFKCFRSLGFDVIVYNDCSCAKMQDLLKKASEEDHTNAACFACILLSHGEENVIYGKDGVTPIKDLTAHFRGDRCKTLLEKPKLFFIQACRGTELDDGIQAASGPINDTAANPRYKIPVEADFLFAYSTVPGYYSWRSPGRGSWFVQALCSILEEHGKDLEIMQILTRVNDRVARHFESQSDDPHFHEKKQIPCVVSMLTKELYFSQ
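System: Uncleavable procaspase-7 mutant enzyme; Amount: 2 µM procaspase-7 mutant as dispensed; Schedule: 1 h compound preincubation, 2 h substrate cleavage, 25 °C; Measured by: 405 nm absorbance of p-nitroaniline; Evaluation: percent activation from buffer-corrected 0–120 min absorbance change; Control set: low DMSO alone, high DMSO plus 5 µM PC-7.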
procasp3 activ: procaspase-3 (human) activation; recombinant procaspase-3 D3A, Ac-DEVD-pNA absorbance 405 nm; activation, % at 8.5 µM; 0.11% of 330,000 active;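 active = activation above the mean of all tested compounds plus 3 SD, cut at about 21% in these data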
Target sequence (P42574 whole entry D9A/D28A/D175A): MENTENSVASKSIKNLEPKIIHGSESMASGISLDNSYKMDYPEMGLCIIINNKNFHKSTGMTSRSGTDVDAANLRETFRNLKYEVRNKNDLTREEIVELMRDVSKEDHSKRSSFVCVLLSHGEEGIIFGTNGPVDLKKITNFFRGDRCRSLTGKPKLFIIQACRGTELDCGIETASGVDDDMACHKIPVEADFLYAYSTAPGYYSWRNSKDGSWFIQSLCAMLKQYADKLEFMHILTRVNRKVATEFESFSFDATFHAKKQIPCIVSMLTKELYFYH
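Compound: 8.5 µM single point, 0.8% DMSO / Material: Autoprocessing-dead procaspase-3 D3A mutant enzyme / Timing: 1 h preincubation plus 2 h reaction at 25 °C / Medium: Zinc-free HEPES/NaCl buffer with 0.01% Triton X-100 at pH 7.4 / Technique: 405 nm absorbance of p-nitroaniline, reads at 0 and 120 min / Repeats: one well per compound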
GRK2 CP1: confirmation of human GRK2 inhibitors displacing RNA aptamer | shares compounds with GRK2 aptamer HTS | bead-bound GRK2, FAM-aptamer displacement, flow cytometry | aptamer displacement, % at 10 µM | 4% of 2,000 active;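 active = aptamer displacement above 40%, near three times the noise of non-fluorescent compounds, on plates passing quality checks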;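 note: negative values mostly reflect intrinsic compound fluorescence rather than true enhancement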
Aptamer quench 1: fluorescent aptamer quenching in GRK2 counter-screen dose response. AID 504521. 110 tested, under 10 active. shares compounds with GRK2 aptamer HTS. Fluorescent RNA aptamer beads, flow cytometry; hits give high values. fluorescence change (kMESF span), kMESF (test concentration not listed);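 active = compounds whose bead fluorescence drops by more than 37 kMESF across the dose range, marking them as dye quenchers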
FAM quench CP1: aptamer fluorescence quenching in GRK2 counter-screen; shares compounds with GRK2 aptamer HTS; Carboxyfluorescein RNA aptamer on beads, flow cytometry quenching; hits give low values; fluorescence response (% of DMSO), % at 10 µM; 2,000 tested, under 10 active; AID 504580;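 active = compounds that quench the bead-bound fluorescent RNA probe, cutting fluorescence to under half of the solvent control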;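 note: counterscreen run without GRK2 so only probe quenching by compound is measured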
GRK2 CP2: confirmation of human GRK2 inhibitors binding RNA aptamer site. shares compounds with GRK2 aptamer HTS. bead-bound GRK2, FAM-aptamer displacement, flow cytometry. inhibition of aptamer binding, % at 10 µM. 360 tested, under 10 active. AID 504782;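 active = inhibition of aptamer binding above 40%, about triple the noise seen with nonglowing compounds, on plates passing quality control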;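 note: negative values mostly come from compounds that fluoresce themselves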
FAM quench CP2: aptamer fluorescence quenching in GRK2 counter-screen; shares compounds with GRK2 aptamer HTS; carboxyfluorescein RNA aptamer beads, flow cytometry quenching; hits give low values; fluorescence response vs DMSO, % at 10 µM; 360 tested, under 10 active; AID 588494;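 active = response vs DMSO under 50%, meaning signal dropped by over half, treated as fluorescence quencher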;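 note: labelled aptamer on streptavidin beads without GRK2 as a quench counter-screen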
Hits are given with their value; 0 = inactive; - = not tested or not shown. A selection: hits, their analogues and other compounds. The true share with any hit is near 1.3%.

SMILES | VLA-4 inh | GASC-1 inh | GRK2 aptamer HTS | Hep lipid drop | proCasp7 act | procasp3 activ | GRK2 CP1 | FAM quench CP1 | GRK2 CP2 | FAM quench CP2 | others
O=C(O)c1ccc2c(c1)C(=O)/C(=C\c1ccco1)C2=O | 0 | 0 | 58 | 0 | 0 | 0 | 0 | 0 | - | -
NS(=O)(=O)c1ccc(NC(=O)CSC2=NC(=O)C(c3ccccc3)C(=O)N2)cc1 (stereo unspecified) | 0 | 0 | 100 | - | 0 | 0 | 0 | 0 | - | -
CCCc1cc(=O)[nH]c(SCC(=O)NCC2COc3ccccc3O2)n1 (stereo unspecified) | 0 | - | 0 | - | 0 | 0 | - | - | - | -
COc1ccc(OC)c(NC(=O)Cc2c(C(=O)O)n(C)c3ccccc23)c1 | 0 | 0 | 47 | - | 0 | 0 | - | - | 0 | 0
O=C(c1cc(F)c(F)cc1Cl)N1CCN(CCc2ccccc2)CC1 | 0 | 0 | 0 | 0 | 0 | 0 | - | - | - | -
CSc1ccc(Cl)c(C(=O)N2CCN(c3ncccn3)CC2)c1 | 0 | 0 | 43 | - | 0 | 0 | - | - | 0 | 0
CCN(/N=C/c1ccc(Cl)cc1)c1cc(=O)n(C)c(=O)[nH]1 | 0 | 0 | 92 | 0 | 0 | 0 | 0 | 0 | - | -
O=C(Nc1cc(C(F)(F)F)cc(C(F)(F)F)c1)Nc1cnn(-c2ccc([N+](=O)[O-])cc2)c1C(F)(F)F | 0 | 0 | 0 | 0 | 0 | 0 | - | - | - | -
CC(=O)NC(Cc1ccc(F)c(F)c1)C(=O)NC1CCN(S(=O)(=O)c2ccc(C)cc2)CC1 (stereo unspecified) | - | 0 | - | 0 | - | - | - | - | - | -
Cc1ccc(/C=C2\SC(=S)N(C3CCS(=O)(=O)C3)C2=O)o1 (stereo unspecified) | 0 | 0 | 43 | 0 | 0 | 0 | 0 | 0 | - | -
O=C(COc1coc(CN2CCCc3ccccc32)cc1=O)Nc1ccc([N+](=O)[O-])cc1 | 0 | 0 | 62 | - | 0 | 0 | 0 | 0 | - | -
COc1cc(/C=N/Nc2ccc(C(=O)O)cc2)ccc1O | 0 | 0 | 41 | 0 | 0 | 0 | 0 | 0 | - | -
CC(Nc1cccc(C(=O)NC2CC2)c1)c1nnc(-c2ccccc2)o1 (stereo unspecified) | 0 | 0 | 0 | - | 0 | 0 | 0 | 0 | - | -
CC(C)c1nnc(NC(=O)c2cccs2)s1 | 0 | 0 | 44 | 0 | 0 | 0 | 0 | 0 | - | -
CCOc1ccc(-n2nc(C(=O)NC3CCCCC3)c3ccccc3c2=O)cc1 | 0 | 0 | 81 | 0 | 0 | 0 | 0 | 0 | - | -
COc1ccc(-c2nc(CNS(=O)(=O)c3ccc(OC)c(OC)c3)cs2)cc1 | 0 | 0 | 84 | 0 | 0 | 0 | 0 | 0 | - | -
CC(=O)NS(=O)(=O)c1cccnc1Nc1ccc(Cl)c(Cl)c1 | 0 | 0 | 83 | 0 | 0 | 0 | 0 | 0 | - | -
CCN1CCN(CCNC(=O)c2ccc3c(c2)N(Cc2cccc(Cl)c2)C(=O)c2ccccc2S3=O)CC1 (stereo unspecified) | 0 | 0 | 0 | 0 | 0 | 0 | - | - | - | -
COc1ccc(CCNC(=O)CCn2c(=O)c3cccn3c3ccc(F)cc32)c(OC)c1OC | 0 | 0 | 0 | 0 | 0 | 0 | - | - | - | -
COc1cc(OC)cc(-c2c(-c3cccs3)c3cc(-c4cnc(OC)nc4)ccc3n2C)c1 | 0 | 0 | 68.0 | - | 0 | 0 | 0 | 0 | - | -
COc1ccc(C(=O)NCCc2ccccc2)cc1[N+](=O)[O-] | 0 | 0 | 0 | 0 | 0 | 0 | - | - | - | -
CCCC(=O)Nc1ccc2c(c1)nc(CN1CCN(C(=O)OCC)CC1)n2CC | 0 | 0 | 0 | 0 | 0 | 0 | - | - | - | -

High-throughput results as filed in PubChem BioAssay.
